Source: PubChem BioAssay
In the library only some 1.8% were active in any assay of this set; here they are far more common.
UHRF1 binding = UHRF1 methyl-DNA binding inhibition; Q96T88; UHRF1 binding to methylated oligo, TR-FRET; inhibition, % at 4.4 µM; 0.75% of 370,000 active; AID 687016;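 further: UHRF1 SRA domain binding a hemimethylated CpG hairpin DNA probe; 0% = median of test compound wells and 100% = reference inhibitor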
LEDGF integ inh = blocks HIV-1 LEDGF/p75-dependent DNA integration. inhibition, % at 3.7 µM. 0.64% of 370,000 active. AID 743269. TR-FRET IN-LEDGF/p75 DNA integration, Eu/Cy5;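 active means inhibition above the screen-wide mean plus 3 SD, cut at about 13% in these data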;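 further: signal is the Cy5 over europium emission ratio at 671 and 618 nm; 0% = plate median of compound wells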
TDP2 absorb = TDP2 (human) inhibition, absorbance primary screen. O95551. recombinant TDP2, T5PNP hydrolysis, p-nitrophenol absorbance 415 nm. inhibition, % at 12.8 µM. 0.34% of 370,000 active;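 active means inhibition above the mean of all tested compounds plus 3 SD, set per campaign, cut at about 25% in these data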;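 further: 0% = DMSO with enzyme and 100% = buffer with substrate but no TDP2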
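Read-out basis: percent inhibition. System: recombinant human TDP2. Buffer or medium: Mg2+-containing Tris-HCl buffer, pH 7.5. Repeats: single replicate. Timing: reaction 2 h, 37 °C. Benchmarks: high control without enzyme, low control DMSO plus TDP2. Probe or stimulus: 5 mM T5PNP. Doses: 12.8 µM only. Measured by: epi absorbance of p-nitrophenol freed from T5PNP by hydrolysis.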
HCV core dimer = HCV core protein dimerization inhibition. 0.33% of 300,000 active. TR-FRET GST/Flag-core106 dimerization, 1536-well. inhibition, % at 5 µM;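 active means inhibition above the mean of all tested compounds plus 3 SD, set per screening campaign, cut at about 45% in these data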
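Assay system: tagged HCV core106 pair (GST and Flag); medium: KF-containing HEPES buffer, pH 7.45, DTT, CHAPS, BSA; also added: Eu donor and XL665 acceptor anti-tag antibodies; dosing: 5 µM single dose; timing: compound-protein-antibody incubation 4 h at 22.5 °C; signal: TR-FRET 671 and 617 nm emission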
MBD2 inh = blocks human MBD2 binding to methylated DNA | Q9UBB5 | TR-FRET, MBD2 binding to methylated oligonucleotide | inhibition, % at 4.4 µM | 0.31% of 370,000 active; in the data active means inhibition above about 13%
Target sequence (Q9UBB5 whole entry, looked up): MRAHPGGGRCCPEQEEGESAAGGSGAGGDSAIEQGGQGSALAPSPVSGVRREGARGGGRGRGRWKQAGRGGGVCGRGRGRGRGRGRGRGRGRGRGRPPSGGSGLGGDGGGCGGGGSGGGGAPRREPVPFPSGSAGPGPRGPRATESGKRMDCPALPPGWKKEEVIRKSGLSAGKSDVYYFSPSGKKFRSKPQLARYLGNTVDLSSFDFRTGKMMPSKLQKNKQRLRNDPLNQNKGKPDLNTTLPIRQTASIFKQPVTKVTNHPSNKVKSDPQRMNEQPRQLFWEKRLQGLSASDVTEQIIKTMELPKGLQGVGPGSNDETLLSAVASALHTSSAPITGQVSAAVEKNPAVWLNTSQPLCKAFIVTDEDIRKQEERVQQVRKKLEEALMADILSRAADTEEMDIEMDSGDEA
UHRF1 ctr MBD2 = UHRF1 methyl-oligo binding inhibition as MBD2 counter-screen. shares compounds with MBD2 inh. UHRF1 binding to methylated oligonucleotide, TR-FRET. inhibition, % at 4.4 µM. 25% of 1,000 active. AID 720530;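 further: UHRF1 SRA domain binding a labeled hemimethylated CpG hairpin DNA; 0% = vehicle only and 100% = reference inhibitor with vehicle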
MBD2 confirm = confirmation of human MBD2-DBD methylated oligonucleotide binding inhibitors. shares compounds with MBD2 inh. TR-FRET MBD2-DBD binding to methylated oligonucleotide. inhibition, % at 4.4 µM. 26% of 1,000 active. AID 720531; in the data active means inhibition above about 14%
* hit, by the source's call; . = no result shown. Unless noted, no stated cut-off is given here; in the data, active means inhibition above about 21%; inactive means the rest.

SMILES	UHRF1 binding	LEDGF integ inh	TDP2 absorb	HCV core dimer	MBD2 inh	UHRF1 ctr MBD2	MBD2 confirm
CC(=O)c1cc(-c2ccc(F)cc2)n(CCC(=O)NC(C)(C)C)c1C	83*	15*	-1	5	36*	3	1
Cc1ccccc1CC1(CO)CCCN(C(=O)CCN2CCCO2)C1 (configuration not stated)	2	5	-10	-1	16*	4	3
Cc1cnn(-c2cc(Oc3ccccc3)ncn2)c1	1	0	0	4	16*	1	4
O=C(/C=C/c1ccco1)Nc1scc(-c2ccccc2)c1C(=O)O	20	2	12	-2	4	.	.
CCC(C)[C@H](NC(=O)[C@H](CC(C)C)NC(=O)OC(C)(C)C)C(=O)N[C@@H](Cc1ccccc1)C(=O)OC (some centres not stated)	2	3	-6	.	7	.	.
O=C(CNC(=O)/C=C/c1ccco1)N=Nc1c(O)[nH]c2ccccc12	53*	34*	4	13	30*	65*	51*
CCCC1CCC2(CCCN2CCOC(=O)Nc2ccc(OC)cc2)CC1 (configuration not stated)	2	-1	2	.	4	.	.
Cc1c(C(=O)Nc2cccc(F)c2)cnn1-c1ccccc1	0	-1	-15	-3	13*	7	4
Cn1c(=O)c(C#N)c(-c2ccc(F)cc2)c2cc(C(=O)c3cc(Cl)cc(Cl)c3O)cnc21	-3	2	1	27	-2	.	.
COC(=O)C1CCN(C(=O)COC(=O)c2ccc(N3CCCC3=O)cc2)CC1	16	7	-1	.	14*	2	3
CNC(C)C(=O)NC(C(=O)N1CCCC1C(=O)NNc1ccccc1)C(C)C (configuration not stated)	56*	11	9	.	46*	9	2
Cc1cc(NC(=NC2CC2)c2ccccc2F)n(-c2ccccc2)n1	21*	-3	-2	0	15*	9	3
COc1cccc(NC(=O)CN(C)C(=O)c2cc3c(s2)CCC3)c1	55*	9	-8	59*	27*	30*	26*
Cc1cccc(N2C(=O)CC(Sc3nc(C)c4c(n3)CCCC4)C2=O)c1 (configuration not stated)	1	0	-3	10	14*	4	5
O=C(O)c1cc(-c2ccco2)nn1-c1ccc(Cl)cc1	12	3	-6	.	7	.	.
Cc1ccc(C(=O)O)cc1-c1ccc(/C=C2/NC(=O)N(c3ccccc3)C2=O)o1	43*	9	-1	5	14*	30*	11
Cc1ccc2cccc(OCC(=O)Nc3cccc(S(=O)(=O)N4CCCC4)c3)c2n1	19	-3	-3	.	17*	-2	2
C/C(=N/Nc1ncc(Br)cn1)c1ccc(Br)cc1	-3	2	-6	-9	-1	.	.
CC(=O)Nc1cccc(C(C)C2=CCCCC2)c1 (configuration not stated)	2	4	-11	.	-3	.	.
CC(C)[C@H]1COc2c3ccccc3nn21	-3	3	-1	.	-5	.	.
COc1ccc(CN2CCC(CNC(=O)NC(C)C)CC2)cc1	4	2	-19	.	-5	.	.
O=C(OCc1cn([C@H]2C[C@H](c3ccccc3)N(CC3CCCCC3)C[C@@H]2O)nn1)c1ccccc1	0	4	2	.	-1	.	.
O=C(N[C@@H](Cc1cccnc1)C(=O)N1CCC[C@H]1C(=O)NCCc1ccccc1Cl)C1CC1	3	0	-2	.	3	.	.
COc1cc(CN2CCCCCC2)cc(OC)c1	3	1	8	9	3	.	.
COc1c(O)cc2oc(-c3ccc(O)cc3)cc(=O)c2c1O	-6	-3	4	2	-1	.	.
SMILES	UHRF1 binding	LEDGF integ inh	TDP2 absorb	HCV core dimer	MBD2 inh	UHRF1 ctr MBD2	MBD2 confirm
CC(C)C[C@@H](CN1CCC[C@H]1CN1C(=O)C(=O)NC[C@@H]1Cc1ccc(O)cc1)N1C[C@H](Cc2ccccc2)N(CC2CCCCC2)C(=O)C1=O	25*	9	-5	.	17*	8	3
COC(=O)c1ccc(NC(=O)CCc2nnc3ccc(NCc4ccco4)nn23)cc1	8	1	-10	8	14*	4	4
COC(=O)C1=C(C)N(Cc2ccccc2C(F)(F)F)C(=NCc2cccc(C(F)(F)F)c2)NC1c1ccc(F)cc1 (configuration not stated)	7	0	-4	.	2	.	.
CCOC(=O)c1cnc2c(ccc3ccccc32)c1NCCCN(C)C	4	2	-10	2	20*	5	26*
CC(=O)Nc1ccc2c(c1)ncn2C1CCCCC1	-2	-1	-5	-7	34*	3	2
Cc1ccc(C)c(-n2c3nc(=O)n(C)c(=O)c-3cc3ccccc32)c1	0	-4	-7	0	1	.	.
O=C(NCCc1c[nH]c2ccccc12)OCc1cn(-c2ccc(F)cc2)nn1	7	-6	-6	.	10	.	.
CCCCNC(=O)Cn1c(-c2ccc(OC)cc2)noc1=O	13	-4	2	3	14*	-1	2
Cc1ccc(-n2c(SCc3cccc4ccccc34)nnc2-c2ccccn2)cc1	0	3	-9	.	-4	.	.
C=CCOc1ccc(CNCC2CCCO2)cc1 (configuration not stated)	39*	13	9	-3	22*	7	1
COC(=O)c1ccc2c(C(C)c3ccccc3O)c[nH]c2c1 (configuration not stated)	-2	0	13	.	3	.	.
O=C(NCCN1CCC(Cc2ccccc2)CC1)C1CCCN(S(=O)(=O)c2ccc(Cl)s2)C1 (configuration not stated)	2	4	-5	.	0	.	.
Cc1ccc2c(nc3s/c(=C\c4ccc(-c5ccccc5C(=O)O)o4)c(=O)n32)c1C	34*	11	11	12	15*	15	5
Cc1cc2[nH]c3c(c[n+](C)c4ccccc34)c2cc1C	51*	5	-6	1	83*	60*	88*
CC(C)Oc1ccc2nnnn2n1	22*	0	8	-2	14*	9	4
